Measurements collected from several papers.
Each line is one published result; the experiments were not run side by side. ≈ marks a conversion by molar mass, not a printed value.

SMILES	tested on	assay	system	conditions	endpoint	value
N.N.[Cl][Pt][Cl]	SU-DHL-8	cell growth or viability, ATP luminescence	–	72 h	IC50	940 nM
N=C(CC(O)c1cc2c(F)cc(F)cc2c2cc(C(F)(F)F)ccc12)Nc1cccc(F)c1 (stereo not shown)	Plasmodium knowlesi	parasite growth, SYBR Green	–	–	IC50	6.4 nM
Nc1ncn([C@@H]2O[C@H](CO)[C@@H](O)[C@H]2O)c(=O)n1	Influenza A virus	viral replication, inhibitor, ELISA	MDCK, H1N1	24 h	IC50	3420 nM
CC[C@H](C)C[C@H](C)CCCCCCCCC(=O)N[C@H]1C[C@@H](O)[C@@H](NCCN)NC(=O)[C@@H]2[C@@H](O)CCN2C(=O)[C@H]([C@H](O)CCN)NC(=O)[C@H]([C@H](O)[C@@H](O)c2ccc(O)cc2)NC(=O)[C@@H]2C[C@@H](O)CN2C(=O)[C@H]([C@@H](C)O)NC1=O	Pichia kudriavzevii	microbial killing, broth dilution	ATCC14243	48 h	MFC	4 µg/mL (≈ 3.66 µM)
C[C@@H]1C[C@@H]([C@H](O)CC2CC(=O)NC(=O)C2)C(=O)[C@@H](C)C1	Fusarium solani	microbial growth, broth dilution	–	–	MIC	12 µg/mL (≈ 42.7 µM)
COC(=O)OCOc1c2n(ccc1=O)N([C@@H]1c3ccccc3SCc3c1ccc(F)c3F)[C@@H]1COCCN1C2=O	Influenza A virus	viral replication, inhibitor	H1N1 PR/8	–	EC50	7.57 nM
O=c1c2ccccc2[se]n1-c1ccccc1	Influenza A virus	viral replication	Vero, H1N1	48 h	IC50	1570 nM
CC1=CC(=O)c2c(O)cccc2C1=O	HuCC-A1	cell growth or viability, MTT	–	–	IC50	10800 nM
CN[C@H](CC(C)C)C(=O)N[C@H]1C(=O)N[C@@H](CC(N)=O)C(=O)N[C@H]2C(=O)N[C@H]3C(=O)N[C@H](C(=O)N[C@H](C(=O)O)c4cc(O)cc(O)c4-c4cc3ccc4O)[C@H](O)c3ccc(c(Cl)c3)Oc3cc2cc(c3O[C@@H]2O[C@H](CO)[C@@H](O)[C@H](O)[C@H]2O[C@H]2C[C@](C)(N)[C@H](O)[C@H](C)O2)Oc2ccc(cc2Cl)[C@H]1O	Enterococcus	microbial growth, broth dilution	VRE	–	MIC	> 64 µg/mL
NC(=O)c1ncn([C@@H]2O[C@H](CO)[C@@H](O)[C@H]2O)n1	Influenza A virus	viral replication, inhibitor, ELISA	MDCK, H1N1	24 h	IC50	3440 nM
CCN(CC)CCCC(C)Nc1ccnc2cc(Cl)ccc12 (stereo not shown)	Plasmodium knowlesi	parasite growth, SYBR Green	–	–	IC50	19.5 nM
Sc1ncnc2nc[nH]c12	Influenza A virus	viral replication, inhibitor, ELISA	MDCK, H1N1	24 h	IC50	11400 nM
NC(=O)c1nc(F)c[nH]c1=O	Influenza A virus	viral replication, inhibitor	MDCK, H1N1 WSN	–	EC50	1570 nM
